Results of several laboratories.
Compare with care: the assays were run in different laboratories.
Cell line: PC-3
Observed: cell growth or viability

COc1cc2ncnc(Nc3ccc4c(c3)/C(=C/c3ccccc3)C(=O)N4)c2cc1OC
IC50 (MTT): 4.17 µM

COc1ccc(-c2cc(-c3c(OC)cccc3OC)c3c(=O)n(C)c(=O)n(C)c3n2)cc1
IC50 (MTT; 48 h): 18.6 µM

CCCOc1ccc2c(C)c(CC)c(=O)oc2c1C
viability (MTT; 125 µg/mL): 56.8%

Nc1n[nH]c2nc(-c3cccc(O)c3)cc(-c3cc4cc(Cl)ccc4nc3N3CCOCC3)c12
IC50 (MTT; 72 h): 0.166 µM

Cc1ccc(-c2cc(-c3ccc(Cl)c(F)c3)c3c(=O)n(C)c(=O)n(C)c3n2)cc1
IC50 (MTT; 48 h): 41.5 µM

COc1cc2ncnc(Nc3ccc4c(c3)/C(=C/c3cccc(Cl)c3)C(=O)N4C)c2cc1OC
IC50 (MTT): 22.2 µM

COc1ccc(-c2cc(-c3ccc(N(C)C)cc3)c3c(=O)n(C)c(=O)n(C)c3n2)cc1
IC50 (MTT; 48 h): 5.18 µM

O=C(O)c1ccccc1Nc1cccc(C(F)(F)F)c1
GI50 (SRB; 48 h): > 30 µM

Cc1nc(Nc2ccc3c(c2)/C(=C/c2ccccc2)C(=O)N3C)c2ccccc2n1
IC50 (MTT): 18.7 µM

CCc1c(C)c2ccc(OCc3nnc(S)n3N)c(C)c2oc1=O
viability (MTT; 500 µg/mL): 3.08%

Cc1nc2ccc(CN(C)c3ccc(C(=O)N[C@@H](CCC(=O)O)C(=O)O)s3)cc2c(=O)[nH]1
IC50 (MTT; 48 h): 3.09 µM

COc1cc2ncnc(N(C)c3ccc4c(c3)/C(=C/c3ccccc3)C(=O)N4C)c2cc1OC (mixture of isomers)
IC50 (MTT): 39.2 µM

COc1ccc(-c2cc(-c3cccc(Br)c3)c3c(=O)n(C)c(=O)n(C)c3n2)cc1
IC50 (MTT; 48 h): 18.4 µM

COc1cc2ncnc(Nc3ccc4c(c3)/C(=C/c3ccccc3)C(=O)N4C)c2cc1OC
IC50 (MTT): 37.9 µM

Cc1ccc(-c2cc(-c3ccc(N(C)C)cc3)c3c(=O)n(C)c(=O)n(C)c3n2)cc1
IC50 (MTT; 48 h): 21.5 µM

C=CC(=O)c1cccnc1Nc1cc(C(F)(F)F)ccc1OC
GI50 (SRB; 48 h): 5.58 µM

Cc1c(Cc2ccccc2)c(=O)oc2c(C)c(OCC(=O)NN=Cc3ccc([N+](=O)[O-])cc3)ccc12
viability (MTT; 500 µg/mL): 5.03%

CCCOc1nc(-c2cccc(O)c2)cc(-c2cc3cc(Cl)ccc3nc2N2CCOCC2)c1C#N
IC50 (MTT; 72 h): 0.542 µM

CC(=NNC(=O)COc1ccc2c(C)c(Cc3ccccc3)c(=O)oc2c1C)c1ccc(Br)cc1
viability (MTT; 250 µg/mL): 3.08%

Cc1ccc(-c2cc(-c3ccc(N(C)C)cc3)c3c(=O)[nH]c(=O)[nH]c3n2)cc1
IC50 (MTT; 48 h): 17.4 µM

Cc1c(Cc2ccccc2)c(=O)oc2c(C)c(OCC(=O)NN=Cc3ccc(Cl)cc3)ccc12
viability (MTT; 1000 µg/mL): 2.23%

COc1ccc(-c2cc(-c3ccccc3Cl)c3c(=O)[nH]c(=O)[nH]c3n2)cc1
IC50 (MTT; 48 h): 28.4 µM

CCc1c(C)c2ccc(OCC(=O)NNC(=S)Nc3ccccc3)c(C)c2oc1=O
viability (MTT; 500 µg/mL): 2.61%

Cc1nc(Nc2ccc3c(c2)/C(=C/c2ccccc2Cl)C(=O)N3)c2ccccc2n1
IC50 (MTT): 2.45 µM

Cc1c(Cc2ccccc2)c(=O)oc2c(C)c(OCC(=O)NN=Cc3ccccc3)ccc12
viability (MTT; 250 µg/mL): 14.1%

O=C(O)c1cccnc1Nc1cccc(C(F)(F)F)c1
GI50 (SRB; 48 h): > 30 µM
